Data set [1] concerns Trypanosoma brucei brucei. Description: Antitrypanosomal activity against Trypanosoma brucei brucei 427 bloodstream forms infected CHO-K1 cells expressing redox biosensor rxYFP assessed as induction of rxYFP oxidation at 1 mM after 1 hr by propidium iodide based flow cytometry relative to control. It counts as functional. The gist of the method: (§1)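 CHO-K1 cells expressing rxYFP in DMEM with 10% FCS, given 400 µg/mL zeocin 48 h before the assay. Trypsinized cells seeded at 8x10^5/mL and treated in triplicate for 1 h at 37 °C with 1, 5 or 10 µM test compound, 1 mM menadione, H2O2 or DTT, or 1% DMSO. Some wells then given 1 mM DTT for 30 min. PI-negative cells analysed by flow cytometry (488/530 nm), as % reduction relative to DMSO.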
A general note: A flow cytometer gives signals particle by particle.

Data set [2] has as its system Trypanosoma brucei brucei. Description: Antitrypanosomal activity against Trypanosoma brucei brucei 427 bloodstream forms infected CHO-K1 cells expressing redox biosensor rxYFP assessed as induction of rxYFP oxidation at 1 mM preincubated for 1 hr followed by DTT addition measured after 30 mins by propidium iodide based flow cytometry relative to control. The format is functional. In short, it runs like this:
as §1

Data set [3] has as its system Trypanosoma brucei brucei. The data set is described as follows: Inhibition of Trypanosoma brucei brucei recombinant trypanothione synthetase using GSH/spermididine as substrate assessed as residual activity by measuring phosphate release from ATP at 30 uM after 15 mins by Biomol Green reagent based assay relative to control.
In data set [4] the test system is Trypanosoma brucei brucei. Description: Antitrypanosomal activity against Trypanosoma brucei brucei 427 bloodstream forms at 5 uM after 24 hrs by propidium iodide dye based flow cytometry. The format is functional. The settings on record: for inhibition of growth at 5 µM: Trypanosoma brucei, 427, 24 h, read-out: GI. In short, it runs like this:
(§2)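 Bloodstream T. b. brucei 427 grown in HMI-9 with 10% FBS, penicillin/streptomycin, 37 °C, 5% CO2. Exponential-phase cells seeded at 5x10^5/mL; compounds added from DMSO stocks, 1% v/v DMSO final. […] Exposure 24 h, then diluted into PBS/1% glucose with 2 µg/mL PI and counted by flow cytometry. Viability given as % of DMSO-treated cell count.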

In another data set the test system is Trypanosoma cruzi. Description: Inhibition of Trypanosoma cruzi recombinant trypanothione synthetase using GSH/spermididine as substrate assessed as residual activity by measuring phosphate release from ATP at 30 uM after 15 mins by Biomol Green reagent based assay relative to control.
Another data set concerns Leishmania infantum. Description: Inhibition of Leishmania infantum recombinant trypanothione synthetase using GSH/spermididine as substrate assessed as residual activity by measuring phosphate release from ATP at 30 uM after 15 mins by Biomol Green reagent based assay relative to control.
Data set [5] deals with Trypanosoma brucei brucei. The data set is described as follows: Antitrypanosomal activity against Trypanosoma brucei brucei 427 bloodstream forms after 24 hrs by propidium iodide dye based flow cytometry. The settings on record: Trypanosoma brucei, 427, 24 h. It counts as functional. In short, it runs like this:
as §2

Data set [6] in a line: Selectivity index, ratio of EC50 for murine macrophage J774 cells to EC50 for Trypanosoma brucei brucei 427 bloodstream forms. It counts as toxicity. The note with it: mouse; read-out: Ratio EC50.
Data set [7] deals with Trypanosoma brucei brucei. The data set is described as follows: Antitrypanosomal activity against Trypanosoma brucei brucei 427 bloodstream forms infected CHO-K1 cells expressing redox biosensor hGrx-roGFP2 assessed as induction of hGrx-roGFP2 oxidation at 1 mM after 1 hr by flow cytometric method. The format is functional. In short, it runs like this: (§3)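 Parasites induced with oxytetracycline for 24 h, then moved to 1x10^6/200 µL without inducer. Treated in triplicate for 1 h at 37 °C with 78–310 nM test compound, 1 mM menadione, 15 µM nifurtimox, 1 mM DTT or 1% DMSO. Half then given 1 mM DTT for 30 min more. PI at 2 µg/mL added; biosensor read at 488/530 nm in PI-negative cells only, as % reduction relative to DMSO.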

Data set [8] deals with Trypanosoma brucei brucei. The data set is described as follows: Antitrypanosomal activity against Trypanosoma brucei brucei 427 bloodstream forms infected CHO-K1 cells expressing redox biosensor hGrx-roGFP2 assessed as induction of hGrx-roGFP2 oxidation at 1 mM preincubated for 1 hr followed by DTT addition measured after 30 mins by flow cytometric method. It counts as functional. The gist of the method: as §3

The test system of data set [9] is Trypanosoma brucei brucei. The data set is described as follows: Antitrypanosomal activity against Trypanosoma brucei brucei 427 bloodstream forms at 30 uM after 24 hrs by propidium iodide dye based flow cytometry. The format is functional. In short, it runs like this:
as §2

Activity calls are given as the source filed them. No cut-off for these calls is given here.

For `OO` [HYDROGEN PEROXIDE], the Activity in [1] worked out at 25%. The outcome in data set [2] was inactive.
Regarding `CC(=O)Nc1nc(C(=O)Nc2nc(C(=O)O)cs2)cs1`, the Activity came to 108% in data set [3], 99% in the data set on Trypanosoma cruzi and 102% with Leishmania infantum. For the same compound, the inhibition of growth at 5 µM in data set [4] worked out at 20%.
For orientation: EC50 means the midpoint of the concentration-response curve. Low readings indicate higher potency in that assay, high ones lower potency in that assay. As to `CCOC(=O)c1csc(NC(=O)c2csc(NC(=O)c3csc(N)n3)n2)n1`, the Activity in [3] turned out to be 100%; in the data set with Trypanosoma cruzi, 96.2%; in the data set with Leishmania infantum, 99.8%. The compound also yielded an EC50 in data set [5] of 5.5 µM. The selectivity ratio in [6] was 19.6.
`CCOC(=O)c1csc(NC(=O)c2csc(C)n2)n1`: the Activity in data set [3] is 95.2%; in the data set with Trypanosoma cruzi it was 99.7%; in the data set with Leishmania infantum it was 98.5%. Besides, the “growth inhibition (GI)” value in [4] was “inactive”.
As for `CCOC(=O)c1csc(NC(=O)c2csc(NC(=O)c3csc(NC(C)=O)n3)n2)n1`, the Activity in data set [3] was 93.7%; in the data set on Trypanosoma cruzi, 96.3%; in the data set on Leishmania infantum, 105%. This compound also registered an EC50 in data set [5] of 5.4 µM. Moreover, in [6], the selectivity ratio is 29.1.
`Cc1nc(C(=O)Nc2nc(C(=O)O)cs2)cs1`: the values for the Activity (in [3]; in the data set with Trypanosoma cruzi; in the data set with Leishmania infantum) were 96.6%, 104% and 102%, respectively. The inhibition of growth at 5 µM in [4] was 8.1%.
The like results for `CCOC(=O)c1csc(NC(=O)c2csc(N)n2)n1` were, in that order, 111%, 97.5%, 89.5% and 25.6%.
As to `CCOC(=O)c1csc(NC(=O)c2csc(NC(=O)c3csc(C)n3)n2)n1`, the Activity in data set [3] was determined as 112%; with Trypanosoma cruzi, 102%; with Leishmania infantum it was 110%. For the same compound, in [5], the EC50 stood at 5 µM. Further, the selectivity ratio in [6] was 10.5.
Take `CC1=CC(=O)c2ccccc2C1=O` [MENADIONE]: the results for the Activity in [1] and in data set [7] were 70% and 21%, respectively. The result in data set [8] and in [2] was inactive.
On to `CC(=O)Nc1nc(C(=O)Nc2nc(C(=O)Nc3nc(C(=O)O)cs3)cs2)cs1`, for which the outcome in data set [9] was inactive. Moreover, the Activity in data set [3] was 103%; in the data set on Trypanosoma cruzi it was 102%; with Leishmania infantum it was 83.6%. Besides, the “growth inhibition (GI)” value in data set [4] was “inactive”.
As for `O=c1[nH]c2cc3no[n+]([O-])c3cc2[nH]1`, in the data set on Trypanosoma cruzi, the Activity was determined as 64.9%.
Regarding `CC(C)(C)OC(=O)Nc1nc(C(=O)Nc2nc(C(=O)O)cs2)cs1`, the figures for the Activity (in data set [3]; in the data set on Trypanosoma cruzi; in the data set with Leishmania infantum) were 100%, 105% and 89.9%, respectively. Besides, the inhibition of growth at 5 µM in data set [4] came out at 10.8%.
Turning to `CCOC(=O)c1csc(NC(=O)c2csc(NC(=O)OC(C)(C)C)n2)n1`, the values for the Activity (in [3]; in the data set on Trypanosoma cruzi; with Leishmania infantum) were 111%, 96.4% and 102%, respectively. In data set [5], this compound gave an EC50 of 13.7 µM. Also, the selectivity ratio in data set [6] was 3.5.
Turning to `CNCCNC(=O)CN1C(=O)Cc2c([nH]c3ccc(Br)cc23)-c2ccc(Cl)cc21`, the figures for the Activity (in data set [3]; with Leishmania infantum) were 49.4% and 57.1%, respectively.
Turning to `CCOC(=O)c1csc(NC(=O)c2csc(NC(C)=O)n2)n1`, the Activity in data set [3] is 102%; with Trypanosoma cruzi, 98.1%; in the data set with Leishmania infantum, 82.8%. In data set [5], this compound displayed a 50% effective concentration (EC50) of 9.6 µM. Also, the selectivity ratio in [6] worked out at 7.4.
In the case of `O[C@H](CS)[C@H](O)CS`, in data set [7], the result was inactive.
As for `CC1CS(=O)(=O)CCN1/N=C/c1ccc([N+](=O)[O-])o1` (stereo unspecified) [NIFURTIMOX], the EC50 in data set [5] came out at 15 µM. Further, the selectivity ratio in [6] stood at 10.
Consider `CC(C)(C)OC(=O)Nc1nc(C(=O)Nc2nc(C(=O)Nc3nc(C(=O)O)cs3)cs2)cs1`, for which the Activity turned out to be 112% in data set [3], 112% in the data set on Trypanosoma cruzi and 116% with Leishmania infantum. Also, the inhibition of growth at 5 µM in [4] was 22.7%.

Values taken from ChEMBL document CHEMBL3994590, “In vitro activity and mode of action of distamycin analogues against African trypanosomes” (Eur J Med Chem, 2017).
